Assay results collected from several papers.
Lines come from different studies, so protocols differ.
Target: Serine/threonine-protein kinase STK11 (STK11, Homo sapiens, UniProt Q15831)
Residues used in one study (Q15831 1-433): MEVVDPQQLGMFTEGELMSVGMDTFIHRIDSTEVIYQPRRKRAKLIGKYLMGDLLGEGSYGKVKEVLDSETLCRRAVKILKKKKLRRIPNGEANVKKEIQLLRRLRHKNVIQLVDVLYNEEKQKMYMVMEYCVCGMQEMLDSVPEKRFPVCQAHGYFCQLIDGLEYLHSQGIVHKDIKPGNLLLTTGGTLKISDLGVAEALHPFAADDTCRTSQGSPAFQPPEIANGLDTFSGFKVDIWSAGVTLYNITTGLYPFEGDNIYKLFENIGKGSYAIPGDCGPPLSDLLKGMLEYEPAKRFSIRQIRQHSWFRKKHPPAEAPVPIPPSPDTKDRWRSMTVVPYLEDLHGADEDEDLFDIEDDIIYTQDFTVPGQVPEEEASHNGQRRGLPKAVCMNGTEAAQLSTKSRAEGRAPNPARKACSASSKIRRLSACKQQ

Cc1nn(C)cc1-c1nc2c(N3CCN(Cc4ccc(Cl)cc4)CC3)c(Cl)cnc2[nH]1 — remaining binding (binding; competition with immobilised ligand; 1 µM): 100%
COc1cc(Nc2ncc(F)c(Nc3ccc4c(n3)NC(=O)C(C)(C)O4)n2)cc(OC)c1OC — inhibition (binding; 10 µM): 0%
Nc1ncc(-c2nc(N3CCOCC3)nc(N3CCOCC3)n2)c(C(F)F)n1 — remaining binding (binding; competition with immobilised ligand; 10 µM): 91%
N#CC1(c2ccccn2)CCN(Cc2cc(C(=O)O)c(=O)n3ccccc23)CC1 — remaining binding (cell-free assay; competition with immobilised ligand; 1 µM): 100%
O=c1[nH]c2ccccc2n1C1CCN(Cc2ccc(-c3[nH]c4cc5ncnc5cc4nc3-c3ccccc3)cc2)CC1 — remaining signal (cell-free assay; 0.5 µM): 95.6%
COc1ncccc1-c1cnn2ccc(N3CCN(C(=O)OC(C)C)CC3)nc12 — remaining binding (binding; competition with immobilised ligand; 1 µM): 9.7%
CC(C)(C)c1cc(C=C(C#N)C#N)cc(Br)c1O — remaining activity (enzyme activity; inhibitor; 0.5 µM): 85.2%
Cn1cncc1[C@@](O)(COc1ccc(C#N)cc1-c1ccc(OC(F)(F)F)cc1)c1ccc(C#N)cc1 — remaining binding (cell-free assay; competition with immobilised ligand; 1 µM): 100%
